Reference: ChEMBL document CHEMBL2412990, “Synthesis and pharmacological evaluation of new N-phenylpiperazine derivatives designed as homologues of the antipsychotic lead compound LASSBio-579” (Eur J Med Chem, 2013)
The source made the active and inactive calls. No cut-off for these calls is given here.

Target: Muscarinic acetylcholine receptor (Rattus norvegicus) (UniProt P08482+P08483+P08485+P08911+P10980)
Test: Displacement of [3H]-QNB from muscarinic receptor in rat brain cortical membranes at 30 uM after 60 mins by liquid scintillation counting
Type: cell membranes
Conditions: Membrane
Method in brief: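 Cortical membranes, 150 µg protein, with 0.1 nM [3H]-QNB in 50 mM Tris-HCl pH 7.4 at room temperature for 60 min. Non-specific binding was defined with atropine sulfate. Samples were diluted with cold 5 mM Tris-HCl, vacuum-filtered on glass fibre filters and counted by liquid scintillation.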

Compound | inhibition [%]
Clc1ccc(-n2cc(COCCN3CCN(c4ccccc4)CC3)cn2)cc1 | 11
Clc1ccc(-n2cc(COCCCN3CCN(c4ccccc4)CC3)cn2)cc1 | 28
Clc1ccc(-n2cc(CCCN3CCN(c4ccccc4)CC3)cn2)cc1 | 39
Clc1ccc(-n2cc(CN3CCN(c4ccccc4)CC3)cn2)cc1 | 22
Clc1ccc(-n2cc(CCCCCN3CCN(c4ccccc4)CC3)cn2)cc1 | 26
Clc1ccc(-n2cc(CCCCN3CCN(c4ccccc4)CC3)cn2)cc1 | 2

System: Mus musculus
Test: Toxicity in CF1 mouse assessed as effect on locomotor activity measuring number of crossings at 1 to 3 mg/kg, ip administered 30 mins prior ketamine challenge measured for 20 mins post challenge
Type: organism-based
Parameters: dose 1-3 mg/kg, route intraperitoneal
Conditions: in vivo

Compound | Activity
Clc1ccc(-n2cc(CCCCN3CCN(c4ccccc4)CC3)cn2)cc1 | Non-toxic

Target: 5-hydroxytryptamine receptor 2A (Rattus norvegicus) (UniProt P14842)
Sequence (P14842 whole entry): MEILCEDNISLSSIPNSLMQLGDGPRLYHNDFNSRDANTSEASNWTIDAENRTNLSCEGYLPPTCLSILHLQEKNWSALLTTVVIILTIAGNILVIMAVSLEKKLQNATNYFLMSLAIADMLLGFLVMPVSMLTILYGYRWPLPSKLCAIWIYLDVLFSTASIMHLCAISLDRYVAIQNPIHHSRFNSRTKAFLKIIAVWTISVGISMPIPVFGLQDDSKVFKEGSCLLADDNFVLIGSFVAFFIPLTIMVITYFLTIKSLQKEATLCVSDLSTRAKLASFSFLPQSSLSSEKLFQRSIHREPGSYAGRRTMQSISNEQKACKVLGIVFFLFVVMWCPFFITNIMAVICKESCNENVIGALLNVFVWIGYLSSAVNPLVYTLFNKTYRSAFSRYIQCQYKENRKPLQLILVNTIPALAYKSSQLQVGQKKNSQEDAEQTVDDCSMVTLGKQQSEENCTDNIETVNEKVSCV
Test: Antagonist activity at 5HT2A receptor in rat brain cortical membranes assessed as inhibition of [3H]-ketanserin binding to receptor after 15 mins by competition assay in absence of GTP
Type: cell membranes
Conditions: not given
Method in brief: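 Rat cortical membranes, 150 µg protein, with 1 nM [3H]-ketanserin and 100 nM prazosin in 50 mM Tris-HCl pH 7.4, 37 °C, 15 min. Non-specific binding was defined with ketanserin. For the GTP shift, paired competition curves were run without and with guanylyl nucleotide (0.1 mM Gpp(NH)p or 1 mM GTP).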

Compound | inhibition
Clc1ccc(-n2cc(CCCCN3CCN(c4ccccc4)CC3)cn2)cc1 | Active

System: Mus musculus
Test: Antipsychotic activity in ip dosed CF1 mouse assessed as prevention of apomorphine-induced climbing behaviour compound administered 30 mins prior apomorphine challenge measured 5 to 30 mins post challenge
Type: functional, organism-based
Conditions: not given
Method in brief: (§1)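 Adult male mice, 25–35 g, dosed i.p. at 10 ml/kg, then placed in wire-bar cages for 30 min. Apomorphine 4 mg/kg s.c. followed. Climbing was scored 0–4 for 1 min at 5, 10, 15, 20, 25 and 30 min; the climbing index is the sum of scores. n = 7–9. Analysed by one-way ANOVA with Newman-Keuls post hoc test.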

Compound | Activity
Clc1ccc(-n2cc(CCCCN3CCN(c4ccccc4)CC3)cn2)cc1 | Dose-dependent effect

Target: Dopamine D2 receptor and Serotonin 2a receptor (D2 and 5HT2a) (Rattus norvegicus) (UniProt P61169+P14842)
Sequence (P14842 whole entry, looked up): as the sequence (P14842 whole entry) above
Sequence (P61169 whole entry, looked up): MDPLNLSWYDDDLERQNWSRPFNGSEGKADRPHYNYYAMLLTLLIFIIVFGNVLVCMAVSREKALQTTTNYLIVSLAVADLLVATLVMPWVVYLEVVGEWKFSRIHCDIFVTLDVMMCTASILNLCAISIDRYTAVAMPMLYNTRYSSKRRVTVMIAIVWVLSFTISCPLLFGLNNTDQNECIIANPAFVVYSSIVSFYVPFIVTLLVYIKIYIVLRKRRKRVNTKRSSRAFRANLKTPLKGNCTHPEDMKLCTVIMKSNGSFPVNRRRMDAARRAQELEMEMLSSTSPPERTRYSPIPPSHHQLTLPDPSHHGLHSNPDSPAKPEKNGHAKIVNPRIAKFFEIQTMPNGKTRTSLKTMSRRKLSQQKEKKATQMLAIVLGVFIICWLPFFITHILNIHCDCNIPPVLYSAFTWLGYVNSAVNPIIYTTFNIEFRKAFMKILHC
Test: Selectivity ratio of Ki for dopamine D2 receptor in rat brain striatal membranes to Ki for 5HT2A receptor in rat brain cortical membranes
Type: cell membranes
Conditions: Membrane

Compound | Ratio Ki
Clc1ccc(-n2cc(CN3CCN(c4ccccc4)CC3)cn2)cc1 | 0.056
Clc1ccc(-n2cc(CCCCN3CCN(c4ccccc4)CC3)cn2)cc1 | 0.4

System: Mus musculus
Test: Antipsychotic activity in CF1 mouse assessed as prevention of apomorphine-induced climbing behaviour at 0.1 to 10 mg/kg, ip administered 30 mins prior apomorphine challenge measured 5 to 30 mins post challenge
Type: functional, organism-based
Conditions: not given
Method in brief: as §1

Compound | Activity
Clc1ccc(-n2cc(CN3CCN(c4ccccc4)CC3)cn2)cc1 | Active

Target: 5-hydroxytryptamine receptor 2A (Rattus norvegicus, UniProt P14842)
Sequence (P14842 whole entry): as the sequence (P14842 whole entry) above
Test: Displacement of [3H]-ketanserin from 5HT2A receptor in rat brain cortical membranes after 15 mins by liquid scintillation counting
Type: cell membranes, Membrane
Conditions: not given

Compound | Ki [nM]
Clc1ccc(-n2cc(COCCN3CCN(c4ccccc4)CC3)cn2)cc1 | 2490
Clc1ccc(-n2cc(COCCCN3CCN(c4ccccc4)CC3)cn2)cc1 | 650
Clc1ccc(-n2cc(CCCN3CCN(c4ccccc4)CC3)cn2)cc1 | 600
Clc1ccc(-n2cc(CN3CCN(c4ccccc4)CC3)cn2)cc1 | 6910
Clc1ccc(-n2cc(CCCCCN3CCN(c4ccccc4)CC3)cn2)cc1 | 950
Clc1ccc(-n2cc(CCCCN3CCN(c4ccccc4)CC3)cn2)cc1 | 650

Target: T1, Adrenergic receptor alpha-2 (Rattus norvegicus, UniProt P22086+P19328+P22909)
T1 sequence (P22086 whole entry): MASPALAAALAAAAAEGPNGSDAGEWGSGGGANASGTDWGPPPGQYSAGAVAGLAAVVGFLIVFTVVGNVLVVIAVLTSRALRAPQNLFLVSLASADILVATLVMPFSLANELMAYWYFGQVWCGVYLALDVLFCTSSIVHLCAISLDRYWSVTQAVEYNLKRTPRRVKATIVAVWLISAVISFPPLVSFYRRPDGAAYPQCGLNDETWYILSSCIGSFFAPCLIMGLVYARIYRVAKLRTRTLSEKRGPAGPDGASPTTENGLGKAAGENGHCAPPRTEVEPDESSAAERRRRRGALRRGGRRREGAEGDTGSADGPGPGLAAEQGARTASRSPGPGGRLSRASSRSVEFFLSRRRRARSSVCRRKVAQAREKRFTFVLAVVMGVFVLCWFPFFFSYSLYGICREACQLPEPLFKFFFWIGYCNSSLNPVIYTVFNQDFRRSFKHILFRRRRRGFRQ
T1 sequence (P19328 whole entry): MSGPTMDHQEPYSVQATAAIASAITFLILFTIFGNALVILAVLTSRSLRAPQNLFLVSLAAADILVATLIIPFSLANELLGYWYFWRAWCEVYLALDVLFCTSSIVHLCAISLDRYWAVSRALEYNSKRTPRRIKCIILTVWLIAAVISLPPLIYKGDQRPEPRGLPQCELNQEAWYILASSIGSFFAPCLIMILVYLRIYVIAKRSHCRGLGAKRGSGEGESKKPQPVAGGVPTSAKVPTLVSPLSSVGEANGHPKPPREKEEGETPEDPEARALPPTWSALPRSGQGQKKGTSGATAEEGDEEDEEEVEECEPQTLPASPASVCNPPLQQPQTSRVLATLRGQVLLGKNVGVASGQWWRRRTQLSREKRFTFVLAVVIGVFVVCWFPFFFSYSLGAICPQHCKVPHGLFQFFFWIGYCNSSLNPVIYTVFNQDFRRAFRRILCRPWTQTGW
T1 sequence (P22909 whole entry): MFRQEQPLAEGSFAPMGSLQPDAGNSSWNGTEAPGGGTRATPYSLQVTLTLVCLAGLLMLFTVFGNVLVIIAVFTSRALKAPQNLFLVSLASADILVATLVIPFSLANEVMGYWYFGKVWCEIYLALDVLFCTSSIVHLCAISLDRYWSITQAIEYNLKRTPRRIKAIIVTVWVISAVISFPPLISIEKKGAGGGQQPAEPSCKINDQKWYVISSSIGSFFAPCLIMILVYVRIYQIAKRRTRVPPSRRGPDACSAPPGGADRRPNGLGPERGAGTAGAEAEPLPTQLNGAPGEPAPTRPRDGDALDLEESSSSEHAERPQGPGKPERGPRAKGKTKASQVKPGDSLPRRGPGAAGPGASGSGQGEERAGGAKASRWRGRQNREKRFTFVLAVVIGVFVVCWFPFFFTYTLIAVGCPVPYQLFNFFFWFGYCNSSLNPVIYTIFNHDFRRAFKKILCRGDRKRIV
Test: Displacement of [3H]-RX821002 from alpha2 adrenoreceptor in rat brain cortical membranes after 45 mins by liquid scintillation counting
Type: cell membranes, Membrane
Conditions: not given

Compound | Ki [nM]
Clc1ccc(-n2cc(COCCN3CCN(c4ccccc4)CC3)cn2)cc1 | 2100
Clc1ccc(-n2cc(COCCCN3CCN(c4ccccc4)CC3)cn2)cc1 | 2800
Clc1ccc(-n2cc(CCCN3CCN(c4ccccc4)CC3)cn2)cc1 | 1600
Clc1ccc(-n2cc(CN3CCN(c4ccccc4)CC3)cn2)cc1 | 2500
Clc1ccc(-n2cc(CCCCCN3CCN(c4ccccc4)CC3)cn2)cc1 | 1400
Clc1ccc(-n2cc(CCCCN3CCN(c4ccccc4)CC3)cn2)cc1 | 610

Target: T2, 5-hydroxytryptamine receptor 2C (Homo sapiens, UniProt P28335)
T2 sequence (P28335 whole entry): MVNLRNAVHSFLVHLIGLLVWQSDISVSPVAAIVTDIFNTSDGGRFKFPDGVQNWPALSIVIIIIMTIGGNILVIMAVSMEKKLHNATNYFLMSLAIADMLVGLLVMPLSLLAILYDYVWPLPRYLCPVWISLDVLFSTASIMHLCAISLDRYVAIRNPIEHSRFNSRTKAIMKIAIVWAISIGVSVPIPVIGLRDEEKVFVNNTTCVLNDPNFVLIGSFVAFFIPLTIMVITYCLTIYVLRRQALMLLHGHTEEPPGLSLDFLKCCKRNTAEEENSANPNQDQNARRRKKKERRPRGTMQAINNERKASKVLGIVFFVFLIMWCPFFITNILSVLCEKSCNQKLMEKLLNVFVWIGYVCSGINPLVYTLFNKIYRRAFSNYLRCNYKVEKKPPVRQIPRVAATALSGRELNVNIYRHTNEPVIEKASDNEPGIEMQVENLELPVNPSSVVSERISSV
Test: Displacement of [3H]-mesulergine from human 5HT2C receptor after 60 mins by liquid scintillation counting
Conditions: not given

Compound | Ki [nM]
Clc1ccc(-n2cc(COCCN3CCN(c4ccccc4)CC3)cn2)cc1 | 8100
Clc1ccc(-n2cc(COCCCN3CCN(c4ccccc4)CC3)cn2)cc1 | 2800
Clc1ccc(-n2cc(CCCN3CCN(c4ccccc4)CC3)cn2)cc1 | 5100
Clc1ccc(-n2cc(CN3CCN(c4ccccc4)CC3)cn2)cc1 | 8630
Clc1ccc(-n2cc(CCCCCN3CCN(c4ccccc4)CC3)cn2)cc1 | 7800
Clc1ccc(-n2cc(CCCCN3CCN(c4ccccc4)CC3)cn2)cc1 | 5900

System: Mus musculus
Test: Toxicity in CF1 mouse assessed as reduction in locomotor activity measuring number of crossings at 10 mg/kg, ip administered 30 mins prior ketamine challenge measured for 20 mins post challenge
Type: organism-based
Parameters: dose 10 mg/kg, route intraperitoneal
Conditions: in vivo

Compound | Activity
Clc1ccc(-n2cc(CCCCN3CCN(c4ccccc4)CC3)cn2)cc1 | Toxic
